Assay results reported in ChEMBL document CHEMBL4689842, “EUbOPEN Chemogenomics Library wave 1” (2021).

System: Fibroblast
Assay: Multiplex assay against human fibroblast
Type: toxicity, cell-based
Summary of the method: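 Live cells were stained at seeding with Hoechst33342, BioTracker Green Microtubule Cytoskeleton Dye, MitoTracker Red and Annexin V Alexa Fluor 680, then imaged on a CQ1 microscope at 37°C and 5% CO2 after compound addition. CellPathfinder machine-learning gating split cells into Hoechst high-intensity objects or normal cells. Normal cells were split into healthy, pyknosed or fragmented nuclei, and pyknosed cells into mitotic or apoptotic. Tubulin, mitochondrial-mass and membrane-permeability phenotypes are per cents of healthy-nucleus cells.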

[1] = 12 h, 1 µM, compound concentration 1 uM, replicate 1
[2] = 12 h, 1 µM, compound concentration 1 uM, replicate 2
[3] = 12 h, 10 µM, compound concentration 10 uM, replicate 1
[4] = 12 h, 10 µM, compound concentration 10 uM, replicate 2
[5] = 24 h, 1 µM, compound concentration 1 uM, replicate 1
[6] = 24 h, 1 µM, compound concentration 1 uM, replicate 2
[7] = 24 h, 10 µM, compound concentration 10 uM, replicate 1
[8] = 24 h, 10 µM, compound concentration 10 uM, replicate 2
[9] = 48 h, 1 µM, compound concentration 1 uM, replicate 1
[10] = 48 h, 1 µM, compound concentration 1 uM, replicate 2
[11] = 48 h, 10 µM, compound concentration 10 uM, replicate 1
[12] = 48 h, 10 µM, compound concentration 10 uM, replicate 2

CC(/C=C1\SC(=S)N(CCCC(=O)Nc2ccc(C(=O)O)c(O)c2)C1=O)=C\c1ccccc1
Population Apoptotic (%) [1]: 59%
Population Fragmented Nuclei (%) [1]: 22%
Population Healthy Nuclei (%) [1]: 47%
Population Hoechst High Intensity Objects (%) [1]: 11%
Population Membrane Permeable-Phenotype (%) [1]: 31%
Population Mitochondria Different-Phenotype (%) [1]: 4%
Population Mitotic Cells (%) [1]: 40%
Population Normal (%) [1]: 88%
Population Pyknosed Nuclei (%) [1]: 29%
Population Tubulin-Different-Phenotype (%) [1]: 38%
Total Cell Count [1]: 167
Population Apoptotic (%) [2]: 33%
Population Fragmented Nuclei (%) [2]: 10%
Population Healthy Nuclei (%) [2]: 81%
Population Hoechst High Intensity Objects (%) [2]: 6%
Population Membrane Permeable-Phenotype (%) [2]: 7%
Population Mitochondria Different-Phenotype (%) [2]: 7%
Population Mitotic Cells (%) [2]: 66%
Population Normal (%) [2]: 93%
Population Pyknosed Nuclei (%) [2]: 7%
Population Tubulin-Different-Phenotype (%) [2]: 7%
Total Cell Count [2]: 65
Population Apoptotic (%) [3]: 62%
Population Fragmented Nuclei (%) [3]: 32%
Population Healthy Nuclei (%) [3]: 48%
Population Hoechst High Intensity Objects (%) [3]: 61%
Population Membrane Permeable-Phenotype (%) [3]: 40%
Population Mitochondria Different-Phenotype (%) [3]: 9%
Population Mitotic Cells (%) [3]: 37%
Population Normal (%) [3]: 38%
Population Pyknosed Nuclei (%) [3]: 18%
Population Tubulin-Different-Phenotype (%) [3]: 54%
Total Cell Count [3]: 331
Population Apoptotic (%) [4]: 44%
Population Fragmented Nuclei (%) [4]: 17%
Population Healthy Nuclei (%) [4]: 72%
Population Hoechst High Intensity Objects (%) [4]: 7%
Population Membrane Permeable-Phenotype (%) [4]: 6%
Population Mitochondria Different-Phenotype (%) [4]: 6%
Population Mitotic Cells (%) [4]: 55%
Population Normal (%) [4]: 92%
Population Pyknosed Nuclei (%) [4]: 10%
Population Tubulin-Different-Phenotype (%) [4]: 9%
Total Cell Count [4]: 88
Population Apoptotic (%) [5]: 54%
Population Fragmented Nuclei (%) [5]: 23%
Population Healthy Nuclei (%) [5]: 50%
Population Hoechst High Intensity Objects (%) [5]: 7%
Population Membrane Permeable-Phenotype (%) [5]: 29%
Population Mitochondria Different-Phenotype (%) [5]: 1%
Population Mitotic Cells (%) [5]: 45%
Population Normal (%) [5]: 92%
Population Pyknosed Nuclei (%) [5]: 25%
Population Tubulin-Different-Phenotype (%) [5]: 37%
Total Cell Count [5]: 155
Population Fragmented Nuclei (%) [6]: 12%
Population Healthy Nuclei (%) [6]: 76%
Population Hoechst High Intensity Objects (%) [6]: 6%
Population Membrane Permeable-Phenotype (%) [6]: 4%
Population Mitochondria Different-Phenotype (%) [6]: 10%
Population Normal (%) [6]: 93%
Population Pyknosed Nuclei (%) [6]: 10%
Population Tubulin-Different-Phenotype (%) [6]: 12%
Total Cell Count [6]: 64
Population Apoptotic (%) [7]: 53%
Population Fragmented Nuclei (%) [7]: 32%
Population Healthy Nuclei (%) [7]: 45%
Population Hoechst High Intensity Objects (%) [7]: 57%
Population Membrane Permeable-Phenotype (%) [7]: 44%
Population Mitochondria Different-Phenotype (%) [7]: 6%
Population Mitotic Cells (%) [7]: 46%
Population Normal (%) [7]: 42%
Population Pyknosed Nuclei (%) [7]: 22%
Population Tubulin-Different-Phenotype (%) [7]: 44%
Total Cell Count [7]: 326
Population Apoptotic (%) [8]: 44%
Population Fragmented Nuclei (%) [8]: 9%
Population Healthy Nuclei (%) [8]: 83%
Population Hoechst High Intensity Objects (%) [8]: 4%
Population Membrane Permeable-Phenotype (%) [8]: 5%
Population Mitochondria Different-Phenotype (%) [8]: 14%
Population Mitotic Cells (%) [8]: 55%
Population Normal (%) [8]: 95%
Population Pyknosed Nuclei (%) [8]: 7%
Population Tubulin-Different-Phenotype (%) [8]: 14%
Total Cell Count [8]: 115
Population Apoptotic (%) [9]: 62%
Population Fragmented Nuclei (%) [9]: 34%
Population Healthy Nuclei (%) [9]: 52%
Population Hoechst High Intensity Objects (%) [9]: 14%
Population Membrane Permeable-Phenotype (%) [9]: 30%
Population Mitochondria Different-Phenotype (%) [9]: 3%
Population Mitotic Cells (%) [9]: 37%
Population Normal (%) [9]: 85%
Population Pyknosed Nuclei (%) [9]: 12%
Population Tubulin-Different-Phenotype (%) [9]: 33%
Total Cell Count [9]: 146
Population Apoptotic (%) [10]: 100%
Population Fragmented Nuclei (%) [10]: 15%
Population Healthy Nuclei (%) [10]: 81%
Population Hoechst High Intensity Objects (%) [10]: 12%
Population Membrane Permeable-Phenotype (%) [10]: 18%
Population Mitochondria Different-Phenotype (%) [10]: 1%
Population Mitotic Cells (%) [10]: 0%
Population Normal (%) [10]: 87%
Population Pyknosed Nuclei (%) [10]: 2%
Population Tubulin-Different-Phenotype (%) [10]: 35%
Total Cell Count [10]: 127
Population Apoptotic (%) [11]: 69%
Population Fragmented Nuclei (%) [11]: 49%
Population Healthy Nuclei (%) [11]: 40%
Population Hoechst High Intensity Objects (%) [11]: 55%
Population Membrane Permeable-Phenotype (%) [11]: 37%
Population Mitochondria Different-Phenotype (%) [11]: 13%
Population Mitotic Cells (%) [11]: 30%
Population Normal (%) [11]: 44%
Population Pyknosed Nuclei (%) [11]: 9%
Population Tubulin-Different-Phenotype (%) [11]: 54%
Total Cell Count [11]: 297
Population Apoptotic (%) [12]: 33%
Population Fragmented Nuclei (%) [12]: 23%
Population Healthy Nuclei (%) [12]: 72%
Population Hoechst High Intensity Objects (%) [12]: 12%
Population Membrane Permeable-Phenotype (%) [12]: 14%
Population Mitochondria Different-Phenotype (%) [12]: 4%
Population Mitotic Cells (%) [12]: 66%
Population Normal (%) [12]: 87%
Population Pyknosed Nuclei (%) [12]: 4%
Population Tubulin-Different-Phenotype (%) [12]: 38%
Total Cell Count [12]: 74
